# From ChEMBL document CHEMBL1154752, “Discovery of a new and efficient small molecule for neuronal differentiation from mesenchymal stem cell” (J Med Chem, 2009)
# Active and inactive are the calls of the source. The calls are words filed in the database; no cut-off is given here.
# What was measured:
# [1] = tested on: Mesenchymal stem cell; experiment: Induction of neuronal differentiation in Fisher rat mesenchymal stem cells assessed as change in cell morphology at 20 uM after 2 days; format: functional, cell-based
# Summary of the method: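 Bone marrow MSCs treated at 20 μM for 2 days. Morphology inspected by immunocytochemistry with anti-β-III tubulin and DAPI staining.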
# [2] = tested on: PC-12; experiment: Induction of neuronal differentiation in rat PC12 cells assessed as increase in beta-3 tubulin expression after 48 hrs; format: functional, cell-based
# [3] = tested on: Mesenchymal stem cell; experiment: Induction of neuronal differentiation in Fisher rat mesenchymal stem cells assessed as induction of potassium current at 20 uM after 2 days by patch clamp method; format: functional, cell-based
# Summary of the method: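 Rat MSCs treated at 20 μM for 2 days. Whole-cell patch clamp records membrane K+ current under voltage pulses from -30 to 90 mV.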
# [4] = tested on: Mesenchymal stem cell; experiment: Induction of neuronal differentiation in Fisher rat mesenchymal stem cells assessed as increase in neuron specific enolase expression after 2 days; format: functional, cell-based
# Summary of the method: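 Rat bone marrow MSCs treated over a time course. Neuron-specific enolase protein followed alongside β-III tubulin. More than three independent experiments.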
# [5] = tested on: Mesenchymal stem cell; experiment: Induction of neuronal differentiation in Fisher rat mesenchymal stem cells assessed as induction of Chrnb2 gene expression by DNA microarray; format: functional, cell-based
# [6] = tested on: Mesenchymal stem cell; experiment: Induction of neuronal differentiation in Fisher rat mesenchymal stem cells assessed as induction of Chrna2 gene expression by DNA microarray; format: functional, cell-based
# [7] = tested on: Mesenchymal stem cell; experiment: Induction of neuronal differentiation in Fisher rat mesenchymal stem cells assessed as induction of cholinergic receptor gene expression after 2 days by quantitative PCR; format: functional, cell-based
# Summary of the method: (§1)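 MSCs incubated at 10 and 20 μM for 2 days beside a DMSO control. mRNA levels measured by quantitative PCR, three independent runs.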
# [8] = tested on: Mesenchymal stem cell; experiment: Induction of astroglial differentiation in Fisher rat mesenchymal stem cells assessed as GFAP level at 20 uM after 2 days by Western blot; format: functional, cell-based
# Summary of the method: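 Rat bone marrow MSCs exposed to 20 μM for 48 h. GFAP, the astroglial marker, detected by Western blot.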
# [9] = tested on: PC-12; experiment: Induction of neurite outgrowth in rat PC12 cells after 48 hrs; format: functional, cell-based
# [10] = tested on: Mesenchymal stem cell; experiment: Induction of neuronal differentiation in Fisher rat mesenchymal stem cells assessed as induction of Sizn1 gene expression after 2 days by quantitative PCR; format: functional, cell-based; summary of the method: as §1
# [11] = Toxicity in Fisher rat mesenchymal stem cells at 20 uM after 2 days; format: cell-based; settings: mesenchymal stem cell, 48 h
# [12] = tested on: Mesenchymal stem cell; experiment: Induction of neuronal differentiation in Fisher rat mesenchymal stem cells assessed as induction of Chrm4 gene expression by DNA microarray; format: functional, cell-based
# [13] = tested on: Mesenchymal stem cell; experiment: Induction of neuronal differentiation in Fisher rat mesenchymal stem cells assessed as increase in beta-3 tubulin expression after 2 days; format: functional, cell-based
# Summary of the method: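 Rat bone marrow MSCs given 20 μM for 2 days, with 50 ng/mL NGF as comparator. β-III tubulin detected by Western blot and by immunocytochemistry with anti-β-III tubulin plus DAPI counterstain. More than three independent repeats.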
# [14] = Induction of neuronal differentiation in Fisher rat mesenchymal stem cells at 20 uM after 2 days by Nissl staining; format: functional, Mesenchymal stem cell
# Summary of the method: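 Bone marrow MSCs held at 20 μM for 2 days, then Nissl stained. Differentiation estimated by counting cells. Each experiment repeated independently more than three times.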
# [15] = tested on: Mesenchymal stem cell; experiment: Induction of neuronal differentiation in Fisher rat mesenchymal stem cells assessed as induction of Fbxo2 gene expression after 2 days by quantitative PCR; format: functional, cell-based; summary of the method: as §1
# [16] = tested on: PC-12; experiment: Induction of neuronal differentiation in rat PC12 cells assessed as increase in neuron specific enolase expression after 48 hrs; format: functional, cell-based
# [17] = tested on: Mesenchymal stem cell; experiment: Induction of neuronal differentiation in Fisher rat mesenchymal stem cells assessed as change in acetylcholine-induced membrane potential at 20 uM after 2 days by FLIPR; format: functional, cell-based
# Summary of the method: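 Rat MSCs preincubated with 20 μM for 48 h. Membrane potential read with a FLIPR membrane potential dye kit after addition of 10 μM acetylcholine, with untreated cells as reference.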
compound,measurement,setting,value
O=C(NOC1CCCCO1)c1ccc2nc(CCCc3ccccc3)c(=O)[nH]c2c1 (configuration not stated),Activity,[1],inactive
COC(=O)c1ccc2[nH]c(=O)c(CCCc3ccccc3)nc2c1,Activity,[1],inactive
O=C(NO)c1ccc2nc(CCCc3ccccc3)c(=O)[nH]c2c1,Activity,[1],inactive
O=C(NO)c1ccc2[nH]c(=O)c(CCCc3ccccc3)nc2c1,Activity,[2],Active
same,Activity,[3],Active
same,Activity,[4],Dose-dependent effect
same,Activity,[5],Active
same,Activity,[6],Active
same,Activity,[7],Dose-dependent effect
same,Activity,[1],Active
same,Activity,[8],inactive
same,Activity,[9],Active
same,Activity,[10],Dose-dependent effect
same,Activity,[11],Non-toxic
same,Activity,[12],Active
same,Activity,[13],Dose-dependent effect
same,Activity,[14],>95%
same,Activity,[15],Dose-dependent effect
same,Activity,[16],Active
same,Activity,[17],Active
O=C(NOC1CCCCO1)c1ccc2[nH]c(=O)c(CCCc3ccccc3)nc2c1 (configuration not stated),Activity,[1],inactive
COC(=O)c1ccc2nc(CCCc3ccccc3)c(=O)[nH]c2c1,Activity,[1],inactive
